Experimental findings from ChEMBL document CHEMBL1153621, “Regioselective reaction: synthesis, characterization and pharmacological studies of some new Mannich bases derived from 1,2,4-triazoles” (2009) are described below.

Converted amounts (≈) assume the structure as drawn.

What all share (assay type): functional
Experiment [1] has as its system Staphylococcus aureus. Nature of the experiment: Antibacterial activity against Staphylococcus aureus after 16 to 18 hrs by serial dilution method. The method, boiled down: (§1)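 MIC by serial dilution: compound dissolved in serially diluted DMF, a standard drop of prepared culture added to each dilution, incubated 16–18 h at 37 °C; MIC taken as the endpoint.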
Experiment [2] deals with Bacillus subtilis. Nature of the experiment: Antibacterial activity against Bacillus subtilis after 16 to 18 hrs by serial dilution method. The procedure, abridged: as §1
Experiment [3] concerns Escherichia coli. Nature of the experiment: Antibacterial activity against Escherichia coli after 16 to 18 hrs by serial dilution method. The method, boiled down:
as §1

In experiment [4] the test system is Pseudomonas aeruginosa. Nature of the experiment: Antibacterial activity against Pseudomonas aeruginosa after 16 to 18 hrs by serial dilution method. The method, boiled down: as §1
For experiment [5], the system named is Candida albicans. Kind of experiment: Antifungal activity against Candida albicans after 16 to 18 hrs by serial dilution method. The method, boiled down:
as §1

The term MIC denotes the lowest concentration found to suppress growth. Low readings indicate greater potency, high ones weaker potency. Regarding `Cc1ccc(-c2n[nH]cc2/C=N/n2c(-c3ccccc3)nn(CN3CCN(C)CC3)c2=S)cc1`, the MIC in experiment [1] was determined as 6 µg/mL (≈ 12.7 µM); in experiment [2] it was 12.5 µg/mL (≈ 26.4 µM); in experiment [3], 6 µg/mL (≈ 12.7 µM); in experiment [4], 3 µg/mL (≈ 6.35 µM); in experiment [5], 3 µg/mL (≈ 6.35 µM).
Take `CCCc1nn(CN2CCN(C)CC2)c(=S)n1/N=C/c1c[nH]nc1-c1ccc(Cl)cc1`: the MIC in experiment [1], in experiment [2], in experiment [3], in experiment [4] and in experiment [5] was 3 µg/mL (≈ 6.54 µM) each time.
Regarding `COc1ccc(-c2n[nH]cc2/C=N/n2c(C)nn(CN3CCN(C)CC3)c2=S)cc1`, the MIC came to 6 µg/mL (≈ 14.1 µM) in experiment [1]; 6 µg/mL (≈ 14.1 µM) in experiment [2]; 6 µg/mL (≈ 14.1 µM) in experiment [3]; 1.5 µg/mL (≈ 3.52 µM) in experiment [4]; 6 µg/mL (≈ 14.1 µM) in experiment [5].
Take `Cc1n[nH]cc1/C=N/n1c(-c2ccccc2)nn(CN2CCN(C)CC2)c1=S`: the MIC was 12.5 µg/mL (≈ 31.5 µM) in experiment [1]; 12.5 µg/mL (≈ 31.5 µM) in experiment [2]; 6 µg/mL (≈ 15.1 µM) in experiment [3]; 12.5 µg/mL (≈ 31.5 µM) in experiment [4]; 6 µg/mL (≈ 15.1 µM) in experiment [5].
Take `CCCc1nn(CN2CCN(C)CC2)c(=S)n1/N=C/c1c[nH]nc1-c1ccc(OC)cc1`: the MIC in experiment [1] came out at 6 µg/mL (≈ 13.2 µM); in experiment [2] it was 12.5 µg/mL (≈ 27.5 µM); in experiment [3], 12.5 µg/mL (≈ 27.5 µM); in experiment [4] it was 6 µg/mL (≈ 13.2 µM); in experiment [5], 6 µg/mL (≈ 13.2 µM).
Regarding `Cc1ccc(-c2n[nH]cc2/C=N/n2c(C)nn(CN3CCN(C)CC3)c2=S)cc1`, the MIC amounted to 12.5 µg/mL (≈ 30.4 µM) in experiment [1]; 6 µg/mL (≈ 14.6 µM) in experiment [2]; 6 µg/mL (≈ 14.6 µM) in experiment [3]; 12.5 µg/mL (≈ 30.4 µM) in experiment [4]; 6 µg/mL (≈ 14.6 µM) in experiment [5].
On to `CCCc1nn(CN2CCN(C)CC2)c(=S)n1/N=C/c1c[nH]nc1-c1ccccc1`, for which the MIC turned out to be 6 µg/mL (≈ 14.1 µM) in experiment [1]; 6 µg/mL (≈ 14.1 µM) in experiment [2]; 12.5 µg/mL (≈ 29.4 µM) in experiment [3]; 12.5 µg/mL (≈ 29.4 µM) in experiment [4]; 6 µg/mL (≈ 14.1 µM) in experiment [5].
As for `Cc1n[nH]cc1/C=N/n1c(C)nn(CN2CCN(C)CC2)c1=S`, the MIC in experiment [1] is 12.5 µg/mL (≈ 37.4 µM); in experiment [2], 6 µg/mL (≈ 17.9 µM); in experiment [3], 6 µg/mL (≈ 17.9 µM); in experiment [4] it was 6 µg/mL (≈ 17.9 µM); in experiment [5], 6 µg/mL (≈ 17.9 µM).
As to `COc1ccc(-c2n[nH]cc2/C=N/n2c(-c3ccccc3)nn(CN3CCN(C)CC3)c2=S)cc1`, the MIC in experiment [1] was 6 µg/mL (≈ 12.3 µM); in experiment [2], 6 µg/mL (≈ 12.3 µM); in experiment [3] it was 6 µg/mL (≈ 12.3 µM); in experiment [4], 3 µg/mL (≈ 6.14 µM); in experiment [5], 6 µg/mL (≈ 12.3 µM).
On to `Cc1nn(CN2CCN(C)CC2)c(=S)n1/N=C/c1c[nH]nc1-c1ccccc1`, for which the MIC in experiment [1] came out at 6 µg/mL (≈ 15.1 µM); in experiment [2], 6 µg/mL (≈ 15.1 µM); in experiment [3] it was 12.5 µg/mL (≈ 31.5 µM); in experiment [4], 6 µg/mL (≈ 15.1 µM); in experiment [5] it was 6 µg/mL (≈ 15.1 µM).
Turning to `CCCc1nn(CN2CCN(C)CC2)c(=S)n1/N=C/c1c[nH]nc1-c1ccc(C)cc1`, the MIC in experiment [1] worked out at 6 µg/mL (≈ 13.7 µM); in experiment [2], 12.5 µg/mL (≈ 28.5 µM); in experiment [3], 6 µg/mL (≈ 13.7 µM); in experiment [4], 6 µg/mL (≈ 13.7 µM); in experiment [5], 6 µg/mL (≈ 13.7 µM).
Take `CN1CCN(Cn2nc(-c3ccccc3)n(/N=C/c3c[nH]nc3-c3ccccc3)c2=S)CC1`: the MIC in experiment [1] is 6 µg/mL (≈ 13.1 µM); in experiment [2], 12.5 µg/mL (≈ 27.3 µM); in experiment [3], 6 µg/mL (≈ 13.1 µM); in experiment [4] it was 6 µg/mL (≈ 13.1 µM); in experiment [5] it was 6 µg/mL (≈ 13.1 µM).
In experiment [5], `OC(Cn1cncn1)(Cn1cncn1)c1ccc(F)cc1F` [FLUCONAZOLE] gave an MIC of 6 µg/mL (≈ 19.6 µM).
Regarding `NC(=O)N/N=C/c1ccc([N+](=O)[O-])o1` [NITROFURAZONE], the MIC in experiment [1] worked out at 12.5 µg/mL (≈ 63.1 µM); in experiment [2], 12.5 µg/mL (≈ 63.1 µM); in experiment [3], 6 µg/mL (≈ 30.3 µM); in experiment [4], 12.5 µg/mL (≈ 63.1 µM).
